Measurements from ChEMBL document CHEMBL3244290, “N-Alkyl derivatives of (+/-)-alpha-methyldopamine” (J Med Chem, 1979).
Active and inactive are the calls of the source. The calls are words filed in the database; no cut-off is given here.

Tests used:
[1] = organism: Felis catus; test: Inhibition of field stimulation-induced positive chronotrophic response in cat atria; type: functional; settings: Cardiac atrium
[2] = organism: Canis lupus familiaris; test: Inhibition of electric stimulated dog right cardioaccelerator nerve; type: functional
Outline: (§1)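 Dog cardioaccelerator nerve preparation under barbital (200 mg/kg) anaesthesia. Compounds given intravenously up to 1.0 mg/kg. Positive chronotropic responses read by cardiometer, with blood pressure taken from the right femoral artery.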

[3] = system: Canis familiaris; test: Increase in blood pressure in dog at 0.5 mg/kg, iv by cardiotachometer; type: functional, Canis lupus familiaris
Outline: (§2)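 Anaesthetised dog (barbital 200 mg/kg). Compounds given intravenously, highest dose tested 1.0 mg/kg. Blood pressure recorded from the right femoral artery and heart rate by cardiometer. Resting heart rate, blood pressure and positive chronotropic responses were assessed after dosing. Doses calculated as free base.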

[4] = system: Canis familiaris; test: Increase in resting heart rate in dog at 0.5 mg/kg, iv by cardiotachometer; type: functional, organism-based; parameters: dose 0.5 mg/kg; settings: Canis lupus familiaris; outline: as §2
[5] = system: Rattus norvegicus; test: Induction of rotation in rat with unilateral denervation of caudate nucleus at 4 mg/kg, sc; type: functional, organism-based; parameters: dose 4 mg/kg
Outline: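 Rats given a unilateral 6-hydroxydopamine injection into the substantia nigra. Compounds dosed subcutaneously and the rotations they induced were counted. Apomorphine served as the reference.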

[6] = system: Canis familiaris; test: Toxicity in dog assessed as emesis at 2 mg/kg, sc; type: organism-based, Canis lupus familiaris; parameters: dose 2 mg/kg, route subcutaneous; settings: in vivo
Outline: (§3)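 Unanaesthetised dogs. For emesis, compound given sc and dogs watched 45 min for an emetic response. For antagonism, compound given sc and apomorphine 100 μg/kg 15 min later.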

[7] = system: Canis familiaris; test: Inhibition of apomorphine-induced emesis in dog at 2 mg/kg, sc; type: functional, organism-based; parameters: dose 2 mg/kg; settings: Canis lupus familiaris; outline: as §3
[8] = Toxicity in pigeon assessed as pecking; settings: columbidae
Outline: (§4)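 Pigeons. Compounds given intramuscularly at up to 4 mg/kg to test induction of pecking. Antagonism of pecking induced by apomorphine (1.62 μM/kg) was also tested, and ED50 values were estimated.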

[9] = organism: Rattus norvegicus; test: Toxicity in Sprague-Dawley rat assessed as locomotor hyperactivity treated bilateral injection into nucleus accumbens at 50 ug; type: organism-based; settings: in vivo, other
Outline: (§5)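 Male Sprague-Dawley rats (250 ± 25 g) with stereotaxic guide cannulae aimed at the nucleus accumbens. Tested 10–14 days after surgery with a bilateral 1 μL infusion over 60 s; each rat used once and placement checked histologically. Locomotion counted by photocell cage. Stereotypy scored, where 3–4 = biting, gnawing or licking. Pretreatments given ip: α-methyl-p-tyrosine 250 mg/kg 6 h before, or haloperidol 0.1, propranolol 5 or aceperone 2.5 mg/kg 30 min before.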

[10] = organism: Rattus norvegicus; test: Toxicity in Sprague-Dawley rat assessed as biting up to 50 ug injection into nucleus accumbens; type: organism-based; settings: in vivo, other; outline: as §5
[11] = organism: Rattus norvegicus; test: Toxicity in Sprague-Dawley rat assessed as gnawing up to 50 ug injection into nucleus accumbens; type: organism-based; settings: in vivo, other; outline: as §5
[12] = organism: Rattus norvegicus; test: Toxicity in Sprague-Dawley rat assessed as licking up to 50 ug injection into nucleus accumbens; type: organism-based; settings: in vivo, other; outline: as §5
[13] = organism: Felis catus; test: Inhibition of field stimulation-induced positive ionotrophic response in cat atria; type: functional; settings: Cardiac atrium
[14] = system: Columbidae; test: Inhibition of apomorphine-induced pecking in pigeon; type: functional; outline: as §4
[15] = system: Canis familiaris; test: Increase in heart rate in dog at 1 mg/kg, iv by cardiotachometer; type: functional, organism-based; parameters: dose 1 mg/kg; settings: Canis lupus familiaris; outline: as §2
[16] = system: Canis familiaris; test: Increase in ionotrophic response in dog following field stimulation at 1 mg/kg, iv by cardiotachometer; type: functional, organism-based; parameters: dose 1 mg/kg; settings: Canis lupus familiaris; outline: as §1
[17] = system: Canis familiaris; test: Increase in ionotrophic response in iv dosed dog following field stimulation assessed as minimum effective dose by cardiotachometer; type: functional, Canis lupus familiaris; parameters: unit not given here; outline: as §1

Q: For `COc1ccc(CC(C)N)cc1OC.Cl` (racemic), which inhibition [1] is on record?
A: Its inhibition is “inactive”.

Q: And the inhibition [2]?
A: The inhibition was “inactive”.

Q: And the Activity [3]?
A: The Activity was “<=10 mmHg”.

Q: What about the Activity [4] of the same compound?
A: The Activity was “inactive”.

Q: What about the Activity [5] of the same compound?
A: The Activity was “inactive”.

Q: What about the Activity [6] of the same compound?
A: Its Activity is “Non-toxic”.

Q: And the Activity [7]?
A: Its Activity is “inactive”.

Q: What about the Activity [8] of the same compound?
A: Its Activity is “Non-toxic”.

Q: What about the Activity [9] of the same compound?
A: Its Activity is “Non-toxic”.

Q: And the Activity [10]?
A: Its Activity is “Non-toxic”.

Q: And the Activity [11]?
A: Its Activity is “Non-toxic”.

Q: And the Activity [12]?
A: The Activity was “Non-toxic”.

Q: And the inhibition [13]?
A: Its inhibition is “inactive”.

Q: Which inhibition [1] does the source give for `CNC(C)Cc1ccc(OC)c(OC)c1.Cl` (racemic) here?
A: The inhibition was “inactive”.

Q: And the inhibition [2]?
A: Its inhibition is “inactive”.

Q: What about the Activity [3] of the same compound?
A: Its Activity is “<=10 mmHg”.

Q: And the Activity [4]?
A: Its Activity is “inactive”.

Q: What about the Activity [5] of the same compound?
A: The Activity was “inactive”.

Q: What about the Activity [6] of the same compound?
A: Its Activity is “Non-toxic”.

Q: What about the Activity [7] of the same compound?
A: The Activity was “inactive”.

Q: And the Activity [8]?
A: Its Activity is “Non-toxic”.

Q: And the inhibition [13]?
A: The inhibition was “inactive”.

Q: For `COc1ccc(CC(C)N(C)C)cc1OC.Cl` (racemic), which inhibition [1] is on record?
A: Its inhibition is “inactive”.

Q: And the inhibition [2]?
A: Its inhibition is “inactive”.

Q: What about the Activity [3] of the same compound?
A: The Activity was “<=10 mmHg”.

Q: What about the Activity [4] of the same compound?
A: The Activity was “inactive”.

Q: What about the Activity [5] of the same compound?
A: The Activity was “inactive”.

Q: What about the Activity [6] of the same compound?
A: The Activity was “Non-toxic”.

Q: And the Activity [7]?
A: The Activity was “inactive”.

Q: And the Activity [8]?
A: Its Activity is “Non-toxic”.

Q: And the inhibition [14]?
A: Its inhibition is “Active”.

Q: And the inhibition [13]?
A: The inhibition was “inactive”.

Q: For `CCN(CC)C(C)Cc1ccc(OC)c(OC)c1.Cl` (racemic), which inhibition [1] is on record?
A: Its inhibition is “inactive”.

Q: And the Activity [15]?
A: Its Activity is “Active”.

Q: And the Activity [16]?
A: Its Activity is “Active”.

Q: And the MED [17]?
A: Its MED is 20.

Q: What about the inhibition [2] of the same compound?
A: Its inhibition is “inactive”.

Q: What about the Activity [3] of the same compound?
A: The Activity was “<=10 mmHg”.

Q: What about the Activity [4] of the same compound?
A: Its Activity is “inactive”.

Q: What about the Activity [5] of the same compound?
A: Its Activity is “inactive”.

Q: And the Activity [6]?
A: Its Activity is “Non-toxic”.

Q: What about the Activity [7] of the same compound?
A: The Activity was “inactive”.

Q: And the Activity [8]?
A: Its Activity is “Non-toxic”.

Q: And the inhibition [14]?
A: Its inhibition is “Active”.

Q: And the inhibition [13]?
A: The inhibition was “inactive”.

Q: For `CCCN(CCC)C(C)Cc1ccc(OC)c(OC)c1.Cl` (racemic), which inhibition [1] is on record?
A: The inhibition was “inactive”.

Q: What about the inhibition [2] of the same compound?
A: The inhibition was “inactive”.

Q: What about the Activity [3] of the same compound?
A: Its Activity is “<=10 mmHg”.

Q: And the Activity [4]?
A: Its Activity is “inactive”.

Q: And the Activity [6]?
A: Its Activity is “Non-toxic”.

Q: What about the Activity [7] of the same compound?
A: Its Activity is “inactive”.

Q: What about the Activity [8] of the same compound?
A: Its Activity is “Non-toxic”.

Q: What about the inhibition [14] of the same compound?
A: The inhibition was “Active”.

Q: And the inhibition [13]?
A: The inhibition was “inactive”.

Q: For `CCCCN(CCCC)C(C)Cc1ccc(OC)c(OC)c1.Cl` (racemic), which inhibition [1] is on record?
A: The inhibition was “inactive”.

Q: What about the inhibition [2] of the same compound?
A: Its inhibition is “inactive”.

Q: What about the Activity [3] of the same compound?
A: The Activity was “<=10 mmHg”.

Q: What about the Activity [4] of the same compound?
A: The Activity was “inactive”.

Q: And the Activity [6]?
A: Its Activity is “Non-toxic”.

Q: What about the Activity [7] of the same compound?
A: The Activity was “inactive”.

Q: And the Activity [8]?
A: Its Activity is “Non-toxic”.

Q: And the inhibition [13]?
A: The inhibition was “inactive”.

Q: With `CCCNC(C)Cc1ccc(OC)c(OC)c1.Cl` (racemic) as the compound, how does the inhibition [1] read?
A: The inhibition was “inactive”.

Q: What about the Activity [15] of the same compound?
A: Its Activity is “Active”.

Q: And the Activity [16]?
A: The Activity was “Active”.

Q: And the MED [17]?
A: The MED was 20.

Q: And the inhibition [2]?
A: The inhibition was “inactive”.

Q: What about the Activity [3] of the same compound?
A: Its Activity is “<=10 mmHg”.

Q: And the Activity [4]?
A: The Activity was “inactive”.

Q: And the Activity [5]?
A: The Activity was “inactive”.

Q: And the Activity [6]?
A: Its Activity is “Non-toxic”.

Q: What about the Activity [7] of the same compound?
A: The Activity was “inactive”.

Q: What about the Activity [8] of the same compound?
A: Its Activity is “Non-toxic”.

Q: What about the Activity [9] of the same compound?
A: The Activity was “Non-toxic”.

Q: And the Activity [10]?
A: Its Activity is “Non-toxic”.

Q: And the Activity [11]?
A: Its Activity is “Non-toxic”.

Q: What about the Activity [12] of the same compound?
A: The Activity was “Non-toxic”.

Q: And the inhibition [13]?
A: Its inhibition is “inactive”.

Q: With `CCCCNC(C)Cc1ccc(OC)c(OC)c1.Cl` (racemic) as the compound, how does the inhibition [1] read?
A: The inhibition was “inactive”.

Q: What about the Activity [15] of the same compound?
A: The Activity was “Active”.

Q: What about the Activity [16] of the same compound?
A: Its Activity is “Active”.

Q: What about the MED [17] of the same compound?
A: The MED was 20.

Q: And the inhibition [2]?
A: Its inhibition is “inactive”.

Q: What about the Activity [3] of the same compound?
A: The Activity was “<=10 mmHg”.

Q: What about the Activity [4] of the same compound?
A: Its Activity is “inactive”.

Q: And the Activity [6]?
A: Its Activity is “Non-toxic”.

Q: And the Activity [7]?
A: Its Activity is “inactive”.

Q: And the Activity [8]?
A: The Activity was “Non-toxic”.

Q: What about the inhibition [13] of the same compound?
A: The inhibition was “inactive”.
